By IC50 is commonly meant the concentration that gives 50% inhibition. The IC90 is the concentration at which the effect reaches the 90% level.

Converted amounts (≈) assume the structure as drawn. Some results are limits rather than exact numbers.

Experimental findings from ChEMBL document CHEMBL2151018, “Bioassay-guided investigation of the Tanzanian plant Pyrenacantha kaurabassana for potential anti-HIV-active compounds” (J Nat Prod, 2012) are described below.

One series deals with HEK-293T. The series can be described thus: (§1) Cytotoxicity against human HEK293T cells after 4 days by Alamar blue assay. The class given is cell-based. The note with it: hek-293t, 96 h. Background: Alamar Blue is a resazurin reagent that responds to reducing activity.
Series [1] is described as follows: as §1. In kind it is cell-based, HEK-293T. The note with it: HEK293T cells, read-out: TC50.
The subject of series [2] is Human immunodeficiency virus 1. Kind of series: Antiviral activity against CCR5-tropic HIV1 NL-AD87 infected in HEK293T cells assessed as inhibition of viral replication after 4 days by beta-galactosidase reporter gene assay. The note with it: Human immunodeficiency virus 1, NL-AD87, HEK-293T, 96 h. The class given is functional, organism-based. Put shortly: (§2)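 Measured in the proprietary deCIPhR cell-based system using fully replicative virus. Two HIV lab strains from molecular clones differing in coreceptor tropism were used: pNL4-3 (CXCR4 usage) and pNL-AD87 (CCR5 usage). IC50 is the 50% inhibitory concentration in the anti-HIV assay, expressed in μg/mL; IC90 was also determined.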
(In general: In a reporter assay the amount or activity of a reporter protein is the signal.)

Series [3] has as its system Human immunodeficiency virus 1. The series can be described thus: Antiviral activity against CXCR4-tropic HIV1 NL4-3 infected in HEK293T cells assessed as inhibition of viral replication after 4 days by beta-galactosidase reporter gene assay. In kind it is functional, organism-based. The note with it: Human immunodeficiency virus 1, NL4-3, HEK-293T, 96 h. Put shortly:
as §2

Series [4] can be described thus: Selectivity index, ratio of TC50 for human HEK293T cells to IC50 for CCR5-tropic HIV1 NL-AD87 infected in HEK293T cells. The note with it: read-out: Selectivity Index. In kind it is toxicity, cell-based, HEK-293T.
Series [5] can be described thus: Selectivity index, ratio of TC50 for human HEK293T cells to IC90 for CXCR4-tropic HIV1 NL4-3 infected in HEK293T cells. The note with it: read-out: Selectivity Index. In kind it is toxicity, cell-based, HEK-293T.
Series [6] is described as follows: Selectivity index, ratio of TC50 for human HEK293T cells to IC90 for CCR5-tropic HIV1 NL-AD87 infected in HEK293T cells. The note with it: read-out: Selectivity Index. In kind it is toxicity, cell-based, HEK-293T.
Series [7] can be described thus: Selectivity index, ratio of TC50 for human HEK293T cells to IC50 for CXCR4-tropic HIV1 NL4-3 infected in HEK293T cells. In kind it is toxicity, cell-based, HEK-293T. The note with it: read-out: Selectivity Index.

In the series on HEK-293T, `COc1cc2c(c(-c3cc(O)c4c(O)c5oc6c(C(=O)O)cc(C)cc6c(=O)c5c(O)c4c3OC)c1)CC(C)OC2=O` (stereo not given) displayed a TC90 of more than 12.5 µg/mL. Besides, in series [1], the CC50 at 96 h is more than 12.5 µg/mL. In series [2], the IC50 amounted to 21 µg/mL (≈ 36.7 µM) and the IC90 stood at 111 µg/mL (≈ 194 µM). In addition, in series [3], the IC50 is 21 µg/mL (≈ 36.7 µM) and the IC90 was 111 µg/mL (≈ 194 µM).

For `COc1cc2c(c(-c3cc(O)c4c(O)c5oc6c(C(=O)O)cc(C)cc6c(=O)c5c(OC)c4c3OC)c1)CC(C)OC2=O` (stereo not given), the TC90 with HEK-293T was 154 µg/mL (≈ 263 µM). The CC50 at 96 h in series [1] came out at 31 µg/mL (≈ 52.9 µM). The selectivity ratio in series [4] was 15.5; in series [5], 7; in series [6], 7; in series [7] it was 15.5. In addition, the IC50 in series [2] and in series [3] was 2 µg/mL (≈ 3.41 µM) in each case. Also, the IC90 in series [2] and in series [3] was 22 µg/mL (≈ 37.5 µM) throughout.

In the case of enfuvirtide, the IC50 in series [2] and in series [3] was 0.01 µg/mL throughout. The IC90 in series [2] and in series [3] was 0.026 µg/mL each time.
